Measured values from ChEMBL document CHEMBL4014311, “Discovery of a Hepatitis C Virus NS5B Replicase Palm Site Allosteric Inhibitor (BMS-929075) Advanced to Phase 1 Clinical Studies” (J Med Chem, 2017).

How the values were obtained:
[1] = Cytotoxicity against human HuH7 cells after 3 days by CellTiter-Blue assay; type: cell-based, Huh-7
[2] = tested on: Hepatitis C virus; assay: Antiviral activity against HCV genotype 1a infected in human HuH7 cells after 3 days by luciferase reporter assay; type: functional, cell-based, Hepacivirus hominis, subtype 1a; settings: Hepatitis C virus, subtype 1a, Huh-7, 72 h; read-out: EC50
[3] = Half life in human liver microsomes; type: ADME, microsome
[4] = Half life in rat liver microsomes; type: ADME, microsome
[5] = molecular target: T1, Cytochrome P450 2C8 (Homo sapiens, UniProt P10632); assay: Inhibition of microsomal CYP2C8 (unknown origin); type: ADME
T1 sequence (P10632 whole entry): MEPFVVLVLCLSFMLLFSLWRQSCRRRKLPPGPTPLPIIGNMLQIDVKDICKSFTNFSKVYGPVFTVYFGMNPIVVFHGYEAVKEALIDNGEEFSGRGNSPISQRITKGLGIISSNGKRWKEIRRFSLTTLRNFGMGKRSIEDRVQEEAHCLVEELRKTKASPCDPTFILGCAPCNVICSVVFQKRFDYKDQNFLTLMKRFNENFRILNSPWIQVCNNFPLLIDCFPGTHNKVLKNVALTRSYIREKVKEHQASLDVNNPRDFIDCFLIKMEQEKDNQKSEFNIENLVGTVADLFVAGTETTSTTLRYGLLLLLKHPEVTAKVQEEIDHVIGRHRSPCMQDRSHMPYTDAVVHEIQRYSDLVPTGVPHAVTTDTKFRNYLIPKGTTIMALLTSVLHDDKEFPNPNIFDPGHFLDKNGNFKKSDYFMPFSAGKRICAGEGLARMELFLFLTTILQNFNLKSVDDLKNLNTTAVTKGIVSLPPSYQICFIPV

[6] = molecular target: Cytochrome P450 3A4 (Homo sapiens, UniProt P08684); assay: Inhibition of microsomal CYP3A4 (unknown origin); type: ADME
[7] = molecular target: T2, Nuclear receptor subfamily 1 group I member 2 (Homo sapiens, UniProt O75469); assay: Transactivation of PXR (unknown origin); type: ADME
T2 sequence (O75469 whole entry): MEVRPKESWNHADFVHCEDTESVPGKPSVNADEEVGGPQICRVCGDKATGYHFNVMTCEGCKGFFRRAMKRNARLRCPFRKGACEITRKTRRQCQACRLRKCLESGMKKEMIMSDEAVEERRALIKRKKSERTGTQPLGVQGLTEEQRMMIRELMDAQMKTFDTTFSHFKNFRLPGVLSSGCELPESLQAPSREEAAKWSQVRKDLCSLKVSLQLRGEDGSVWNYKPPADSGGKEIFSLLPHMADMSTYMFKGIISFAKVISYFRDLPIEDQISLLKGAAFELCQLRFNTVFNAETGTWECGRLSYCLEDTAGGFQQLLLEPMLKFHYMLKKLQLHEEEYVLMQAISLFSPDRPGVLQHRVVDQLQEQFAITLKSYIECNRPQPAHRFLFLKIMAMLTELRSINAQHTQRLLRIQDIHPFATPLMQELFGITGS

[8] = Ratio of plasma concentration in human at 25 mg/day administered as single dose to EC50 for HCV genotype 1b NS5B C316N mutant infected in human HuH7 cells
How it was run: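 Randomized, double-blind, placebo-controlled Phase I single ascending dose study in healthy volunteers. Single oral dose of an amorphous solid dispersion formulation with 30% drug loading, at doses up to 400 mg. Human plasma exposure was measured and set against the replicon EC50.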

[9] = Ratio of plasma concentration in human at 25 mg up to 14 days to EC50 for HCV genotype 1b NS5B C316N mutant infected in human HuH7 cells
How it was run: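 Randomized, double-blind, placebo-controlled Phase I multiple ascending dose study in healthy volunteers. Oral amorphous solid dispersion formulation, 30% drug loading, given daily for 14 days at doses up to 400 mg/day. Human plasma exposure was measured and set against the replicon EC50.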

[10] = Lipophilicity, log D of the compound at pH 6.5 by shake flask method; type: physicochemical; settings: buffer
[11] = Half life in Sprague-Dawley rat at 2 mg/kg,iv by LC/MS/MS analysis; type: ADME, organism-based; settings: Sprague-Dawley, in vivo
How it was run: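 A 10 min constant-rate jugular vein infusion was given in 90:10 PEG-400/ethanol (v/v), n = 3 rats. Plasma was sampled predose and at 10, 15, 30, 45, 60 min and 2, 4, 6, 8, 24 h, then assayed by LC/MS/MS. Clearance and apparent terminal t1/2 were estimated by noncompartmental analysis.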

[12] = Volume of distribution at steady state in Sprague-Dawley rat at 2 mg/kg, iv by LC/MS/MS analysis; type: ADME, organism-based; settings: Sprague-Dawley, in vivo, read-out: Vdss
How it was run: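 Rats received a 2 mg/kg IV dose in 90:10 PEG-400/ethanol as a 10 min constant-rate jugular infusion. Blood collected predose and at 10, 15, 30, 45, 60 min and 2, 4, 6, 8, 24 h; n = 3. Plasma analyzed by LC/MS/MS. Vss derived by noncompartmental analysis of IV data.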

[13] = AUC in Sprague-Dawley rat at 6 mg/kg, po administered via gavage by LC/MS/MS analysis; type: ADME, organism-based; settings: in vivo
How it was run: (§1)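 Rats were fasted overnight with free access to water, then dosed by gastric gavage with an […] solution in 90:10 PEG-400/ethanol (v/v), n = 3 per group. EDTA plasma was sampled predose and at 15, 30, 45, 60 min and 2, 4, 6, 8, 24 h, then assayed by LC/MS/MS. Parameters come from noncompartmental analysis: Cmax observed directly, AUC by linear/log trapezoidal summation, F as dose-normalized PO/IV AUC ratio.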

[14] = Oral bioavailability in Sprague-Dawley rat at 6 mg/kg by LC/MS/MS analysis; type: ADME, organism-based; settings: in vivo; how it was run: as §1
[15] = tested on: Hepatitis C virus; assay: Antiviral activity against HCV genotype 2a infected in human HuH7 cells after 3 days by luciferase reporter assay; type: functional, cell-based, Hepacivirus hominis; settings: Huh-7, 72 h
[16] = Protein binding in human serum; type: ADME, cell-free; settings: read-out: PB (converted)
[17] = tested on: Hepatitis C virus; assay: Ratio of EC50 for HCV genotype 1a infected in human HuH7 cells in presence of 40% human serum to EC50 for HCV genotype 1a infected in human HuH7 cells; type: functional, Hepacivirus hominis, subtype 1a
[18] = Lipophilicity, log D of the compound by shake flask method; type: physicochemical; settings: octanol/water
[19] = Protein binding in rat serum; type: ADME, cell-free; settings: read-out: PB (converted)
[20] = Protein binding in dog serum; type: ADME, cell-free, Canis lupus familiaris; settings: read-out: PB (converted)
[21] = Aqueous solubility of compound; type: physicochemical; settings: buffer
[22] = AUC in Sprague-Dawley rat at 6 mg/kg, po administered via gavage using docusate sodium/methocel/water formulation by LC/MS/MS analysis; type: ADME, organism-based; settings: in vivo
How it was run: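 Rats were fasted overnight and gavaged with a suspension of spray-dried dispersion (10% w/w drug loading in 0.02:0.5:99.48 docusate/methocel/water), n = 3 per group. Serial EDTA plasma was taken predose to 24 h and assayed by LC/MS/MS. Analysis was noncompartmental: Cmax observed, AUC by linear/log trapezoids, F from dose-normalized PO versus IV AUC.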

[23] = tested on: Rattus norvegicus; assay: Toxicity in rat up to 100 mg/kg, po administered as single dose measured up to 2 weeks; type: organism-based; settings: in vivo, 336 h
[24] = molecular target: Sodium channel protein type 5 subunit alpha (Homo sapiens, UniProt Q14524); assay: Inhibition of Nav1.5 (unknown origin)
[25] = tested on: Homo sapiens; assay: Toxicity in human up to 400 mg/day, po for 14 days; settings: in vivo, 336 h

Sequence of Cytochrome P450 3A4 (P08684 whole entry): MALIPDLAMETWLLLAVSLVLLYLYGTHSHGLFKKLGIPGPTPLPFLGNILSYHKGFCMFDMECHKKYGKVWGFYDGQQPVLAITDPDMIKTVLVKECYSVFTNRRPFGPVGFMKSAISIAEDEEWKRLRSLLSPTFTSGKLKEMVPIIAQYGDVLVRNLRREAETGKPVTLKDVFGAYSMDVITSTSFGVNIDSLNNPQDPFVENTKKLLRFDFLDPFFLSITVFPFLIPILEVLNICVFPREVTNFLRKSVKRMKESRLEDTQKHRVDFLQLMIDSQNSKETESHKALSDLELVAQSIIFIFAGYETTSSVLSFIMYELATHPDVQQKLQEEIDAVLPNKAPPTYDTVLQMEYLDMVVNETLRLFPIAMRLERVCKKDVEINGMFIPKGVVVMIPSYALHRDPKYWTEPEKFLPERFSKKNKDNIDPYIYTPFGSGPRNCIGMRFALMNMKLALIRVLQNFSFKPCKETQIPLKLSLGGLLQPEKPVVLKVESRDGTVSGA
Sequence of Sodium channel protein type 5 subunit alpha (Q14524 whole entry): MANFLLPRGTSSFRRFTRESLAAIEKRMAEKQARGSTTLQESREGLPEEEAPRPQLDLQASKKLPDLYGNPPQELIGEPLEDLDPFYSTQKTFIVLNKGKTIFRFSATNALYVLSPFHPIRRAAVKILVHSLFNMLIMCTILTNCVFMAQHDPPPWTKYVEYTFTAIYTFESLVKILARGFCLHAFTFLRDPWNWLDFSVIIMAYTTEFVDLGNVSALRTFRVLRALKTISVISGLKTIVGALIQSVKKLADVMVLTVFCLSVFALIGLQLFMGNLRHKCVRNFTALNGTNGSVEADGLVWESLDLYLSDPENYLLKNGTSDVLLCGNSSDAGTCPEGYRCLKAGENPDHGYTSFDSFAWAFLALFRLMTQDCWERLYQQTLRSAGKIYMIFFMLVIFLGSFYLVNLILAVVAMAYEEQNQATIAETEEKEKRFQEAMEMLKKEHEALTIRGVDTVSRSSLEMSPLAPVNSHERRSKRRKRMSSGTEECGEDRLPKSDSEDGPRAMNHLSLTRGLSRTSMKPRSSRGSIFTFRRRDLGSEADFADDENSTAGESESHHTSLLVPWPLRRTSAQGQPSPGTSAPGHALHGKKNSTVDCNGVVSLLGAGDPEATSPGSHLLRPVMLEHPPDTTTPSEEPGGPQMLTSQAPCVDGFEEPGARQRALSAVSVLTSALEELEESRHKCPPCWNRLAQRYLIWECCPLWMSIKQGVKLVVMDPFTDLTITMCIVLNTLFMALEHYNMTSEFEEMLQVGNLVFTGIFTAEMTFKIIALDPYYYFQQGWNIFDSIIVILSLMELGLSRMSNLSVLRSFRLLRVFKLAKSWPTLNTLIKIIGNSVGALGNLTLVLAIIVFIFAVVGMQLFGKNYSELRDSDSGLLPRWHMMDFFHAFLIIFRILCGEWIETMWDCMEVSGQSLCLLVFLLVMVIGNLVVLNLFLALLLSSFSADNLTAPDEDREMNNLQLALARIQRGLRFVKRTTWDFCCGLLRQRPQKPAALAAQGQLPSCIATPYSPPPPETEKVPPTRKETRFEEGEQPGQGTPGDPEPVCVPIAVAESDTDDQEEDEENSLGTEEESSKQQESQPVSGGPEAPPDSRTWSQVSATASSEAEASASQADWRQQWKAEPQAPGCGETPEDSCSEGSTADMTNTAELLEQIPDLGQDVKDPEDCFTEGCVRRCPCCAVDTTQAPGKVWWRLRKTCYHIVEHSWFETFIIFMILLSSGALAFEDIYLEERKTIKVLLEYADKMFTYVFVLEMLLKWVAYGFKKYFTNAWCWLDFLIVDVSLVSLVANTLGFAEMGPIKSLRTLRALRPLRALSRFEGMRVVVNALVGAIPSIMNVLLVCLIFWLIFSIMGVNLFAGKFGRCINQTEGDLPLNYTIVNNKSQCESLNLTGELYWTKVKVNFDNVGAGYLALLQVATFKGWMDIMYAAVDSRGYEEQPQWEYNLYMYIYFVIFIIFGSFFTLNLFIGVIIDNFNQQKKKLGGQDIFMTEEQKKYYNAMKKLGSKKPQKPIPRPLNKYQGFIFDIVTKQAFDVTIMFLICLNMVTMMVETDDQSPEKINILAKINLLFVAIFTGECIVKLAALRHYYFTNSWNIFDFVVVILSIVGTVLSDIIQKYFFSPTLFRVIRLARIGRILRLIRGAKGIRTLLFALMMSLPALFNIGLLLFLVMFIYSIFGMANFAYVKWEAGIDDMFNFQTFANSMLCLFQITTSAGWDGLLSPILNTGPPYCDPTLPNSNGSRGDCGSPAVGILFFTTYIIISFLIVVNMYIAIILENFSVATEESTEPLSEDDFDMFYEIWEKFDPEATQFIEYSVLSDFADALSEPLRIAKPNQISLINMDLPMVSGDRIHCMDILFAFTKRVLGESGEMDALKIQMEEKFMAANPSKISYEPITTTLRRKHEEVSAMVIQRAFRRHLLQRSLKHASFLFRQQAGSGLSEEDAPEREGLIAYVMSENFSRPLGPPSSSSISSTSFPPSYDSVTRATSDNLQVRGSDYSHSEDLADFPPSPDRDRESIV

CNC(=O)c1c(-c2ccc(F)cc2)oc2ccc(-c3cc(C(=O)NC4(c5ncccn5)CC4)ccc3C)c(F)c12 [BMS-929075]
CC50 at 72 h [1]: 60 µM | EC50 [2]: 0.009 µM | half-life [3]: > 2 h | half-life [4]: > 2 h | IC50 [5]: 6.7 µM | IC50 [6]: > 13 µM | EC50 [7]: > 50 µM | Ratio [8]: 10 | Ratio [9]: 10 | logD [10]: 5.09 | half-life [11]: 4.7 h | Vd [12]: 0.7 L/kg | AUC [13]: 54.5 µM·h | bioavailability [14]: 48% | EC50 [15]: 0.481 µM | fraction unbound [16]: 0.018 | Ratio EC50 [17]: 5.5 | logD [18]: 5.09 | fraction unbound [19]: 0.003 | fraction unbound [20]: 0.019 | solubility [21]: < 1 µg/mL | AUC [22]: 140 µM·h | Activity [23]: Non-Toxic | inhibition (INH) [24]: Not Active | Activity [25]: Non-Toxic
